This is a sample that favours compounds with a hit; in the whole collection about 4.3% have one here.
Yeast lifespan up: extends the lifespan of yeast. S. cerevisiae growth with nicotinamide, OD615; deaD strain in restrictive glucose medium. inhibition of the nicotinamide effect, % at 10 µM. 130,000 tested, 0.68% active. AID 775;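 active = inhibition above a set limit, placed 3 SD over the median of all compounds, cut at about 26% in these data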;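 also: 0% = nicotinamide-treated wells and 100% = cells grown without nicotinamide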
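Assay system: DeaD-strain S. cerevisiae. Medium: CSMM-D glucose medium, restrictive. Reagent: nicotinamide, 1.5 mM, co-present with compound. Compound: 10 µM single point, 0.25% DMSO. Schedule: culture preincubation 4 h, compound exposure 48 h, both 30 °C. Detection: absorbance at 615 nm.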
Yeast growth inh: yeast BB579 growth reduction in restrictive medium; S. cerevisiae BB579 growth, OD615, 48 h; inhibition, % at 10 µM; 140,000 tested, 0.51% active;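 active = inhibition above a set limit, 3 SD over the mean compound inhibition, cut at about 44% in these data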
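controls = amphotericin B 10 µg/mL, positive | assay system = DeaD yeast strain BB579 | schedule = 48 h compound exposure at 30 °C after 4 h preincubation | detection = OD615 turbidity measurement | medium = restrictive CSMM-D medium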
RAM inhibit: blocks the yeast RAM network; inhibition, % at 50 µM; 190,000 tested, 1.8% active; S. cerevisiae dse1pr::URA3 reporter, 5-FOA growth OD615, 2 d; analog-sensitive cbk1-as2 kinase mutant strain;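 active = inhibition above a set limit, 3 SD over mean compound inhibition, cut at about 8.4% in these data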;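 also: 0% = DMSO-only wells with no growth and 100% = 10 µM 1-NA-PP1 full growth; inhibition rescues growth on 5-FOA so higher OD means more RAM inhibition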
WT yeast gro inh: growth inhibition of WT yeast, mitochondrial fusion screen | mitochondrial fusion phenotypic screen, WT strain | inhibition, % at 10 µM | 190,000 tested, 2.1% active | AID 1362; in the data active = inhibition above about 58%; tested in S. cerevisiae
RAM efflux-def: RAM network inhibition, efflux-deficient strain; shares compounds with RAM inhibit; S. cerevisiae efflux-deficient reporter strain, 5-FOA growth OD615, 2 days; max inhibition, %; 1,200 tested, under 10 active; AID 1305; call rule not given here;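 also: plate controls were vehicle for no effect and reference inhibitor for full effect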
Starred values were filed as active, the others as inactive.

Results for CCN(CC)S(=O)(=O)c1cc(C(=O)OCC(=O)Nc2cccc(Br)c2)ccc1F ?
Yeast lifespan up: 8.0; Yeast growth inh: -34.0; RAM inhibit: 14.7*; WT yeast gro inh: 3.4; RAM efflux-def: 1.9

Results for Cc1ccc(C2(CCNS(=O)(=O)c3ccc(C)cc3)CCOC(C(C)C)C2)cc1 (centres undefined) ?
Yeast lifespan up: 1.7; Yeast growth inh: -25.0; RAM inhibit: 15.0*; WT yeast gro inh: 52.9; RAM efflux-def: 5.4

What do the screens show for `CCOC(=O)CSC1=C(C#N)C(c2ccc(OC)cc2)C2=C(CC(C)(C)CC2=O)N1` (centres undefined)?
Yeast lifespan up: -17.1; Yeast growth inh: -26.1; RAM inhibit: 3.7; WT yeast gro inh: 23.9

How did COc1ccc(-c2nc(-c3ccc(O)cc3O)cs2)cc1OC do in these assays?
RAM inhibit: 12.1*; WT yeast gro inh: 46.4; RAM efflux-def: 3.6

How did O=C(O)Cc1cc(I)c(Oc2ccc(O)c(I)c2)c(I)c1 do in these assays?
Yeast lifespan up: 31.2*; Yeast growth inh: 66.2*; RAM inhibit: 17.3*; WT yeast gro inh: -12.2; RAM efflux-def: 2.0

What do the screens show for `Cc1oc(-c2cc(F)ccc2F)nc1CN1CCCN(C(=O)c2ccco2)CC1`?
RAM inhibit: 0.8; WT yeast gro inh: -0.6

Results for O=C(CCC(=O)c1ccc(Oc2ccccc2)cc1)Nc1cccc(Cl)c1Cl ?
Yeast lifespan up: 4.1; Yeast growth inh: -32.5; RAM inhibit: 14.1*; WT yeast gro inh: 2.6; RAM efflux-def: 2.7

How did CCOC(=O)c1c(NC(=S)Nc2ccc(OC)cc2)sc2c1CCCCC2 do in these assays?
Yeast lifespan up: -3.2; Yeast growth inh: -56.6; RAM inhibit: 15.0*; WT yeast gro inh: -12.5; RAM efflux-def: 1.8

What do the screens show for `C=CCc1c(OC)ccc2ccc(=O)oc12`?
Yeast lifespan up: -20.3; Yeast growth inh: -34.5; RAM inhibit: 0.0; WT yeast gro inh: 22.0

Results for CC(C)(C)n1nnnc1C(c1ccc(C(F)(F)F)cc1)N(Cc1ccc(F)cc1)Cc1ccco1 (centres undefined) ?
Yeast growth inh: -37.5; RAM inhibit: 6.7; WT yeast gro inh: 19.6

How did CCCCCOc1ccc(C(=O)OCC(=O)Nc2cc(C)c(C)cc2[N+](=O)[O-])cc1 do in these assays?
Yeast lifespan up: 5.7; Yeast growth inh: -33.5; RAM inhibit: 11.6*; WT yeast gro inh: -6.1; RAM efflux-def: 6.0

How did COC(=O)[C@H](Cc1ccccc1)NC(=O)[C@@]1(C)C[C@@H]1[C@@H](NC(=O)OCc1ccccc1)c1ccccc1 do in these assays?
Yeast lifespan up: 7.5; Yeast growth inh: -48.9; RAM inhibit: 12.7*; WT yeast gro inh: 31.9; RAM efflux-def: 4.9

Results for COc1ccc(Br)cc1CNC(=O)Cc1c(C(=O)O)[nH]c2ccc(Cl)cc12 ?
RAM inhibit: 4.0; WT yeast gro inh: 12.5

How did O=C(NC(=S)Nc1cccc2cnccc12)c1ccccc1 do in these assays?
RAM inhibit: 1.9; WT yeast gro inh: -2.6

What do the screens show for `O=c1c2ccccc2nc(SCc2cccc(F)c2)n1-c1cccc(S(=O)(=O)N2CCCC2)c1`?
Yeast lifespan up: 8.0; Yeast growth inh: -32.5; RAM inhibit: 12.7*; WT yeast gro inh: 6.5; RAM efflux-def: 1.9

How did O=C(COc1cccc(Cl)c1)NNC(=S)Nc1ccccc1 do in these assays?
Yeast lifespan up: 1.4; Yeast growth inh: -11.4; RAM inhibit: 1.9; WT yeast gro inh: 38.3

Results for Cc1cc(C)c(S(=O)(=O)NCc2ccc3c(c2)cc(C)n3C)c(C)c1 ?
Yeast lifespan up: 9.2; Yeast growth inh: -42.8; RAM inhibit: 13.7*; WT yeast gro inh: -9.3; RAM efflux-def: 2.3

What do the screens show for `O=C(NCc1ccccc1)C1=C[C@H](c2ccc(C(F)(F)F)cc2)C[C@H](OCc2ccc(CO)cc2)O1`?
RAM inhibit: 11.5*; WT yeast gro inh: 33.7; RAM efflux-def: 3.8

Results for CC(=O)Oc1c(C)c(=O)n(C)c2ccccc12 ?
Yeast lifespan up: -0.9; Yeast growth inh: -15.3; RAM inhibit: 1.2; WT yeast gro inh: -15.1

How did CCN(CC)S(=O)(=O)c1cc(C(=O)OCC(=O)Nc2c(F)cccc2F)ccc1F do in these assays?
Yeast lifespan up: 1.2; Yeast growth inh: -3.3; RAM inhibit: 0.9; WT yeast gro inh: -0.7

Results for COc1cccc(NC(=S)NCc2ccc3c(c2)cc(C)n3C)c1 ?
RAM inhibit: 11.7*; WT yeast gro inh: 19.6; RAM efflux-def: 6.2

What do the screens show for `COc1cc(CNC(=O)c2cccc(COc3ccc(Cl)cc3)c2)cc(OC)c1`?
Yeast lifespan up: -1.8; Yeast growth inh: -24.1; RAM inhibit: 11.9*; WT yeast gro inh: -2.9; RAM efflux-def: 2.1

Results for O=C(Cc1ccccc1)NCc1ccc2c(c1)OCO2 ?
Yeast lifespan up: -9.5; Yeast growth inh: -24.4; RAM inhibit: 1.4; WT yeast gro inh: 2.3

How did COCC(=O)OCC(=O)Nc1cc(C)c(C)cc1[N+](=O)[O-] do in these assays?
Yeast lifespan up: -7.5; Yeast growth inh: -4.0; RAM inhibit: -0.3; WT yeast gro inh: -5.5

How did CC1(C)C(=O)Nc2ccccc2N1C(=O)COc1cccnc1[N+](=O)[O-] do in these assays?
RAM inhibit: 1.3

Results for Cc1ccc(OCC(=O)N2c3ccccc3CC2C)c([N+](=O)[O-])n1 (centres undefined) ?
RAM inhibit: 0.6; WT yeast gro inh: -14.3

How did CCOC(=O)c1cc(C(C)C)sc1NC(=O)COC(=O)CCS(=O)(=O)c1ccccc1 do in these assays?
Yeast lifespan up: 3.3; Yeast growth inh: -28.6; RAM inhibit: 12.8*; WT yeast gro inh: 10.1; RAM efflux-def: 2.2

Results for CCOC(=O)C(C)(C)NS(=O)(=O)c1ccc(Cl)c([N+](=O)[O-])c1 ?
Yeast lifespan up: -3.2; Yeast growth inh: -5.8; RAM inhibit: 1.7; WT yeast gro inh: -0.6

Results for Cc1nonc1CC(=O)N1CCCC(C(=O)c2cccc(C(F)(F)F)c2)C1 (centres undefined) ?
RAM inhibit: 1.0; WT yeast gro inh: 0.4

How did CCOC(=O)c1sc(NC(=O)CCCn2nc([N+](=O)[O-])cc2C)c(C(=O)OCC)c1C do in these assays?
Yeast lifespan up: 1.7; Yeast growth inh: -1.5; RAM inhibit: 12.8*; WT yeast gro inh: -30.1; RAM efflux-def: 1.5

How did O=C(CSc1nc(SCC(=O)NCc2ccccc2)n(-c2ccccc2)n1)NCc1ccccc1 do in these assays?
Yeast lifespan up: -16.5; Yeast growth inh: -20.9; RAM inhibit: 36.1*; WT yeast gro inh: -4.8; RAM efflux-def: 2.0

What do the screens show for `Cc1ccc(CN=c2c([N+](=O)[O-])nn(-c3cccc(C)c3)n2O)cc1`?
RAM inhibit: 0.5; WT yeast gro inh: 24.2

Results for Cc1onc(-c2ccccc2)c1C(=O)N/N=C/c1cccc(O)c1 ?
Yeast lifespan up: 0.9; Yeast growth inh: -18.4; RAM inhibit: 0.2; WT yeast gro inh: 9.2

How did CN1/C(=C\C=C2/C(=O)Oc3ccccc3C2=O)C(C)(C)c2ccccc21 do in these assays?
Yeast lifespan up: 3.0; Yeast growth inh: -27.9; RAM inhibit: 21.2*; WT yeast gro inh: -3.4; RAM efflux-def: 10.0

Compound activity: PubChem, SRMLSC
